Several values for one entry are separate records, joined by “and”; a condition that tells them apart may be missing. Identical values can stand only once. Like-named read-outs stand apart in the source and are kept apart here.
Columns and labels:
HEK 293A cells [1] = test: Fluorescence microscopy of patched cells; assay type: cell-based; details: ORB at all three concentrations, 10 min
HEK 293A cells [2] = assay type: cell-based; details: for Dw ± standard error (detergent in water, intercept): quiescent, onset of increased permeability; for partition constant K [lower bound, upper bound]: range from error in Rb and intercept
How it was run: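 HEK 293A cells (passages 12–17) detached with detachin, rested in serum-free medium, then 1.5, 5, 10 or 15 million cells in ECS incubated 15 min with graded detergent. Cells were pelleted at 1000 rpm, resuspended in ECS and patched on an IonFlux 16 ensemble whole-cell system with K-aspartate intracellular solution. Time-averaged current over the first 4 min served as the permeability read-out. Detergent giving a 1 nA rise ×15 estimated the onset. Onset concentration vs lipid concentration was fitted linearly: slope Rb, intercept Dw.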

HEK 293A cells [3] = test: Ensemble whole cell patch clamp; assay type: cell-based; details: for change in membrane conductivity compared to ECS controls: 0.004 and 0.04 mM SDS, 0.0001 and 0.001 mM CTAB; for concentration at which increased membrane permeability is induced: current change 900 s after exposure, superfusion
HEK 293A cells [4] = assay type: cell-based; details: for reversal of increased conductivity at end of experiment (600 s): 0.2 mM SDS 30 s exposure, 0.1 mM CTAB 10 s, 0.137 mM ORB 10 s; for reversibility of increased permeability induced within 10 s of exposure: 0.2 mM SDS, 0.1 mM CTAB, 0.137 mM ORB, 15 min after exposure
How it was run: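 IonFlux 16 whole-cell patch clamp of HEK 293A cells in ECS at sub-solubilising test concentrations, applied for 10, 30 or 300 s. Exposure was followed by ECS perfusion for 900 s. Membrane current was tracked for reversal. Controls were ECS alone or ECS + 5% DMSO, the vehicle for the rhodamine lipid probe.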

HEK293A cells = test: XTT assay; assay type: cell-based; details: 20 min
How it was run: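 HEK293A cells were seeded at 100000 cells/well and incubated overnight at 37 °C, 5% CO2. Cells were exposed 20 min to test compound in ECS, or to ECS alone, then the supernatant was replaced with PBS. XTT reagent (solution A:B, 50:1) was added and incubated 2 h at 37 °C. A490 minus A690 was read, and % viability was expressed relative to ECS-treated cells.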

[5] = Critical micelle concentration by DPH fluorimetric method; assay type: physicochemical
How it was run: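 Fluorimetric CMC determination: 10 μL of 1 mM diphenylhexatriene (DPH) in tetrahydrofuran added to test detergent serially diluted in ECS (pH 7.45, HEPES-buffered saline with glucose). Excitation 358 nm, emission scanned 400–500 nm. CMC taken at the sharp rise in fluorescence as DPH enters micelles.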

[6] = POPC vesicles; cited from earlier work
[7] = POPC/POPG vesicles; cited from earlier work
[8] = depending on size, composition of vesicles and temperature; cited from earlier work
HEK 293A cells [9] = test: Quiescent partitioning experiment with trypan blue assay; assay type: cell-based; details: range from error estimate
How it was run: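 Cationic detergent only. HEK 293A cells in ECS were pretreated 15 min with graded detergent concentrations as in the patch-clamp partitioning protocol. Trypan blue exclusion, not patch clamp, served as the membrane-permeability marker. Onset concentration was plotted against cellular lipid concentration and fitted linearly (slope Rb, intercept Dw). K was derived from R and Dw and reported as a range.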

[10] = 0.2 and 2 mM SDS, 0.1, 1 and 10 mM CTAB, 0.035, 0.14 and […] ORB
[11] = 2 mM SDS, 1 and 10 mM CTAB, 1.37 mM ORB
[12] = 0.004–0.2 mM SDS, 0.001–0.1 mM CTAB, 0.0137–0.137 mM ORB
[13] = 0.004–0.04 mM SDS, 0.0001–0.001 mM CTAB

Structure (SMILES) | Dw ± standard error (detergent in water, intercept) (HEK 293A cells [2]) | partition constant K [lower bound, upper bound] (HEK 293A cells [2]) | change in membrane current compared to ECS controls (HEK 293A cells [3]; [10]) | reversal of increased conductivity at end of experiment (600 s) (HEK 293A cells [4]) | reversibility of increased permeability induced within 10 s of exposure (HEK 293A cells [4]) | metabolic activity of exposed cells (XTT) (HEK293A cells; [11]) | metabolic activity of exposed cells (XTT) (HEK293A cells; [12]) | time of onset of current increase after compound release (HEK 293A cells [3]; 0.2 mM SDS, 0.1 mM CTAB) | group of current traces (HEK 293A cells [3]; 0.2 mM SDS, 0.1–10 mM CTAB) | time of onset of current increase after compound release (HEK 293A cells [3]; 2 mM SDS, 1 mM CTAB) | change in membrane conductivity compared to ECS controls (HEK 293A cells [3]) | group of current traces (HEK 293A cells [3]; [13]) | concentration at which increased membrane permeability is induced (HEK 293A cells [3]) | critical micelle concentration (CMC) in ECS [5] | CMC in water [5] | partition constant K [6] | other results
CCCCCCCCCCCCCCCCCCOC(=O)c1ccccc1-c1c2ccc(=[N+](CC)CC)cc-2oc2cc(N(CC)CC)ccc12.[Cl-] [ORB, octadecyl rhodamine B] | 7.3 ± 3.1 | 24000–99000 M^–1 | increased the membrane current significantly | not reversed | not reversible for over 15 min | reduced metabolic activity | do not show a loss in metabolic activity |  |  |  |  |  |  |  |  |  | state of cells after ORB exposure (ORB fluorescence) (HEK 293A cells [1]): fluorescent and intact; change in membrane current compared to controls (HEK 293A cells [3]; 0.014 (0.0137) mM ORB): significantly different from the ECS control but not 0.007 mM ORB
CCCCCCCCCCCCOS(=O)(=O)[O-].[Na+] [SDS, sodium dodecyl sulfate] | 29 ± 10 | 16300–39200 M^–1 | initial sharp increase in current | not reversed | not reversible for over 15 min | reduced metabolic activity | do not show a loss in metabolic activity | 2 to 3 s | 2 | 1 s | does not result in an increase in conductivity | 1 | 200 µM | 0.8 to 1 mM and ~0.8 mM | 6 to 8 mM | 33000 M^–1 | duration of initial change in current (HEK 293A cells [3]; 0.2 mM SDS): 3 to 4 s; duration of subsequent slow current increase (HEK 293A cells [3]; 0.2 mM SDS): 67 ± 25 s; current reached at the end of 15 min (HEK 293A cells [3]; 0.2 mM SDS, total current of 20 cells): ~50 nA; final current level (HEK 293A cells [3]; 2 mM SDS): eventually reached open channel current levels; group of current traces (HEK 293A cells [3]; 2 mM SDS): 3; time to reach open channel current (HEK 293A cells [3]; 2 mM SDS, except one trace that took 871 s): 120 ± 61 s; time within which large and sudden increase in conductivity occurs (HEK 293A cells [3]; 0.2 and 2 mM SDS): 1 to 3 s; partition constant K [7]: 37000 M^–1; partition constant K [8]: 12500 to 70000 M^–1
CCCCCCCCCCCCCCCC[N+](C)(C)C [CTAB, cetyltrimethylammonium bromide] | 4.2 ± 2.8 | 29000–476000 M^–1 | rapid increase in membrane current | not reversed | not reversible for over 15 min | reduced metabolic activity | do not show a loss in metabolic activity | 2 to 3 s and 1 to 3 s | 2 | 1 s | did not cause a change in conductance | 1 | 10 µM | 0.03 to 0.06 mM and ~0.06 mM | 1 to 2 mM | 350000 M^–1 | partition constant K range (trypan blue assay) (HEK 293A cells [9]): 37000 to 67000 M^–1; current eventually reached as fraction of open channel current (HEK 293A cells [3]; 0.01 mM CTAB): 1/3; change in membrane current compared to ECS controls (HEK 293A cells [3]; 0.01 mM CTAB (below CMC)): slow increase in current; time of onset of current increase after compound release (HEK 293A cells [3]; 10 mM CTAB): 1 s

From publication PMC3983356 (The Journal of Physical Chemistry. B, 2014)
